Our source for the inhibition, Ki and IC50 values is ChEMBL document CHEMBL5715953, “A Potent, Selective, and Cell-Active Inhibitor of Human Type I Protein Arginine Methyltransferases” (ACS Chem Biol, 2016).

For orientation: Ki means the dissociation constant of the complex between target and ligand, obtained from inhibition or displacement. Usually IC50 stands for the point on the concentration scale where inhibition reaches its midpoint.

Assay [1] concerns the target T1, Histone-arginine methyltransferase CARM1 (Homo sapiens) (UniProt Q86X55).
T1 sequence (whole entry): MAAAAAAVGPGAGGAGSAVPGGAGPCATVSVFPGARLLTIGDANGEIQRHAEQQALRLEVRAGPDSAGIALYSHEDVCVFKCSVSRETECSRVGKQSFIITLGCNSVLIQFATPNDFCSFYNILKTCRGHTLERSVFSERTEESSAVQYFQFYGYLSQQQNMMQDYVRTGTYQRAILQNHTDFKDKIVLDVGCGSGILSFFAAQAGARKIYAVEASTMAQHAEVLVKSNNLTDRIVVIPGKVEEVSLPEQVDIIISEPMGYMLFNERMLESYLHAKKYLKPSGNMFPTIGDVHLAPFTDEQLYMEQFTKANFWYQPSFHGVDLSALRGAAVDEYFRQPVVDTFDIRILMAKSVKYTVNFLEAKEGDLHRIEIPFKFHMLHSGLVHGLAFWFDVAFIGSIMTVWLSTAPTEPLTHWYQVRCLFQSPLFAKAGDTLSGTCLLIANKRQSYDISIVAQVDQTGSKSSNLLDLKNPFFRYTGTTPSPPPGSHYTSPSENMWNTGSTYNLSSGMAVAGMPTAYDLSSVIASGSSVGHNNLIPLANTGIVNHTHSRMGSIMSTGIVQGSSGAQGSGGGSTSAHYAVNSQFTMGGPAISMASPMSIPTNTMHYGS
Description: (§1) Inhibition of human PRMT4 using (3H) methylated biotin labelled peptide as substrate in presence of 3H-SAM by scintillation proximity assay. Summed up: (§2)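 Scintillation proximity assay: 3H-SAM as methyl donor, with non-tritiated SAM added when needed. The 3H-methylated biotinylated peptide is captured on streptavidin/scintillant-coated plates and read as counts per minute. IC50 comes from compound titration under balanced conditions, with substrate and cofactor at their Km values. Run in triplicate, mean ± SD. Ki is derived from IC50.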

Assay [2] concerns the target T2, Protein arginine N-methyltransferase 9 (Homo sapiens) (UniProt Q6P2P2).
T2 sequence (whole entry): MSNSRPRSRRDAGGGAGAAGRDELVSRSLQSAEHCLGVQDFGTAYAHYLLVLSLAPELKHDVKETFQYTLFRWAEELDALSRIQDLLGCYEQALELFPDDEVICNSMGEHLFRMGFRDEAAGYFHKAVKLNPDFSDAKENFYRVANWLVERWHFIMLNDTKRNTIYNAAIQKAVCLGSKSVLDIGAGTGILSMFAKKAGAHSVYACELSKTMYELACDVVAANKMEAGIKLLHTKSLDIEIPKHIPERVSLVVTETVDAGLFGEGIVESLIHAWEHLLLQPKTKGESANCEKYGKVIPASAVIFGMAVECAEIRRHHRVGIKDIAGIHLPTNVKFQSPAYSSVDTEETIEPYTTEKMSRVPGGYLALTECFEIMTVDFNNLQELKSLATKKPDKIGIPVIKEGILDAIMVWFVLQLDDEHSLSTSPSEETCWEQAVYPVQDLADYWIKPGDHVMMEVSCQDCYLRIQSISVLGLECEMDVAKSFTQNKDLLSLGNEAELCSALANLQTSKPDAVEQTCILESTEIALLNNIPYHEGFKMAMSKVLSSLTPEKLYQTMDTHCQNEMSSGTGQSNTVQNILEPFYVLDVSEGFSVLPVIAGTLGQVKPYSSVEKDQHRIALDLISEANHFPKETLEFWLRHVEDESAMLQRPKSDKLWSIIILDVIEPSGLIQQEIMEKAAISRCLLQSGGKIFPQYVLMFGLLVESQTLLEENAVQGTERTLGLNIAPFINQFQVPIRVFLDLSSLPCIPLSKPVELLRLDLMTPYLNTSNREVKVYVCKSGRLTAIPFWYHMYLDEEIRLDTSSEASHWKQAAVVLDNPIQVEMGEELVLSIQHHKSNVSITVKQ
The assay can be described thus: Inhibition of human PRMT9 using (3H) methylated biotin labelled peptide as substrate in presence of 3H-SAM by scintillation proximity assay. An outline of the steps: (§3)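 Scintillation proximity assay: 3H-SAM as methyl donor, with non-tritiated SAM added when needed. The 3H-methylated biotinylated peptide is captured on streptavidin/scintillant-coated plates and read as counts per minute. IC50 comes from compound titration under balanced conditions, with substrate and cofactor at their Km values. Run in triplicate, mean ± SD. Ki is derived from IC50. A lower enzyme level (5 nM) is used for some potent compounds.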
(In general: In a scintillation proximity assay essentially only radioactivity close to the scintillant gives light.)

The target of assay [3] is T3, Protein arginine N-methyltransferase 8 (Homo sapiens, UniProt Q9NR22). The assay can be described thus: Inhibition of human PRMT8 using (3H) methylated biotin labelled peptide as substrate in presence of 3H-SAM by scintillation proximity assay. Summed up:
as §3

Assay [4] deals with T4, Protein arginine N-methyltransferase 7 (Homo sapiens) (UniProt Q9NVM4).
T4 sequence (whole entry): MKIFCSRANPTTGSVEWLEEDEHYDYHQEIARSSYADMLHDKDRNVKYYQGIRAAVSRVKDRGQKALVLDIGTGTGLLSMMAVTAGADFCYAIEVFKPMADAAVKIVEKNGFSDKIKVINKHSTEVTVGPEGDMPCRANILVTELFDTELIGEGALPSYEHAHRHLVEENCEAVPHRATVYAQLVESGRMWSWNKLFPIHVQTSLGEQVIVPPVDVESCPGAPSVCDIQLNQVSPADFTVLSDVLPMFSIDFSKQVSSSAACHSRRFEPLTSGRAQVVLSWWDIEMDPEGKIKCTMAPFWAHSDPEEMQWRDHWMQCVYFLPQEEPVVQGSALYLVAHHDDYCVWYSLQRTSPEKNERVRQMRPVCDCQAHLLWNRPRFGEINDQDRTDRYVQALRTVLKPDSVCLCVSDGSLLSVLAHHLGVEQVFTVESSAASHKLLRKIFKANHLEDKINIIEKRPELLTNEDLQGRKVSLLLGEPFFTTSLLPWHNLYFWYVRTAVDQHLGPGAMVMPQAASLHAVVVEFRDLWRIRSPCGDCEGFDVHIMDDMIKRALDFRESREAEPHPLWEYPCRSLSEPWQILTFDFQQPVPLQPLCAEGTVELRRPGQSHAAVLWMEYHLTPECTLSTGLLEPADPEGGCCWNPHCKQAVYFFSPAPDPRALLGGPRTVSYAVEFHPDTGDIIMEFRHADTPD
The assay can be described thus: Inhibition of human PRMT7 using (3H) methylated biotin labelled peptide as substrate in presence of 3H-SAM by scintillation proximity assay. Summed up: as §3

Assay [5] has as its target Protein arginine N-methyltransferase 5 (Homo sapiens) (UniProt O14744). Description: Inhibition of human PRMT5 using (3H) methylated biotin labelled peptide as substrate in presence of 3H-SAM by scintillation proximity assay. An outline of the steps: as §3
Assay [6] concerns the target T5, Protein arginine N-methyltransferase 6 (Homo sapiens, UniProt Q96LA8). Description: Inhibition of human PRMT6 using (3H) methylated biotin labelled peptide as substrate in presence of 3H-SAM by scintillation proximity assay.
For assay [7], the target named is T6, Protein arginine N-methyltransferase 3 (Homo sapiens, UniProt O60678). Description: Inhibition of human PRMT3 using (3H) methylated biotin labelled peptide as substrate in presence of 3H-SAM by scintillation proximity assay.
Assay [8] has as its target T7, Protein arginine N-methyltransferase 1 (Homo sapiens, UniProt Q99873). Description: Inhibition of human PRMT1 using (3H) methylated biotin labelled peptide as substrate in presence of 3H-SAM by scintillation proximity assay.
Assay [9] has as its target T7, Protein arginine N-methyltransferase 1. Description: Inhibition of PRMT1 in human MCF7 cells assessed as decrease in H4R3me2a level incubated for 48 hrs by Western blotting analysis. The format is cell-based. In general terms: Immunoblotting shows a protein as a band on a membrane.
Target sequence in this assay (Q99873 whole entry, looked up): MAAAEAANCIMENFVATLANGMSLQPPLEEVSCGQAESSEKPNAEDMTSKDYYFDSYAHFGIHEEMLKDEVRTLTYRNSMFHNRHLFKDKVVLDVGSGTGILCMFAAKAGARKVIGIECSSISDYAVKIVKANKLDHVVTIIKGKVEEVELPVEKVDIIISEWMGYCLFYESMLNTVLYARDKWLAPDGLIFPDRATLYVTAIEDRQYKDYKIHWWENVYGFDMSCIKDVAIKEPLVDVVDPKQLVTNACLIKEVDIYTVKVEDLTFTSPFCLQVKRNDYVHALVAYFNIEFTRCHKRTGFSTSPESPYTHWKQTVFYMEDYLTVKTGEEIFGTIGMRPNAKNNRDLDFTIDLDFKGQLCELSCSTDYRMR
The target in assay [10] is T3, Protein arginine N-methyltransferase 8. The assay can be described thus: Binding affinity to human PRMT8 assessed as inhibition constant using (3H) methylated biotin labelled peptide as substrate in presence of 3H-SAM by scintillation proximity assay. An outline of the steps: as §3
Target sequence in this assay (Q9NR22 whole entry): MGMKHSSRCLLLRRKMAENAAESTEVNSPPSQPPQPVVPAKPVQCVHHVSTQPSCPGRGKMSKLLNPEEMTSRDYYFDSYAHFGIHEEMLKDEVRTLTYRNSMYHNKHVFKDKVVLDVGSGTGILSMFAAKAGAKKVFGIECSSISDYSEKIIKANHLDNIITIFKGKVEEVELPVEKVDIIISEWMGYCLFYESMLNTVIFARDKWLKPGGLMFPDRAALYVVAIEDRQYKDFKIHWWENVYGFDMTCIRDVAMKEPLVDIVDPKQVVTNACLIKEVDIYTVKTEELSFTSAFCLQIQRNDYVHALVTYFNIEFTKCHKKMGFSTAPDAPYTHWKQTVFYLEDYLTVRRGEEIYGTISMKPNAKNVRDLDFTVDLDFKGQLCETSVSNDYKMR
Assay [11] has as its target T8, Histone-arginine methyltransferase CARM1 (Homo sapiens, UniProt Q86X55).
T8 sequence (Q86X55 whole entry): T1 sequence (whole entry)
The assay is described as §1. Summed up: as §2

In assay [12] the target is T7, Protein arginine N-methyltransferase 1. The assay can be described thus: Binding affinity to human PRMT1 assessed as inhibition constant using (3H) methylated biotin labelled peptide as substrate in presence of 3H-SAM by scintillation proximity assay.
Target sequence in this assay (Q99873 whole entry): as the sequence (Q99873 whole entry, looked up) above
The target in assay [13] is T5, Protein arginine N-methyltransferase 6. The assay can be described thus: Binding affinity to human PRMT6 assessed as inhibition constant using (3H) methylated biotin labelled peptide as substrate in presence of 3H-SAM by scintillation proximity assay. An outline of the steps: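 Scintillation proximity assay with 3H-SAM as methyl donor, topped up with unlabelled SAM when needed. The methylated biotinylated peptide was captured on streptavidin/scintillant-coated plates and counted as cpm. IC50 came from compound titration at Km concentrations of both peptide substrate and SAM, in triplicate, reported as mean ± SD. Ki was calculated from IC50.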
Target sequence in this assay (Q96LA8 whole entry): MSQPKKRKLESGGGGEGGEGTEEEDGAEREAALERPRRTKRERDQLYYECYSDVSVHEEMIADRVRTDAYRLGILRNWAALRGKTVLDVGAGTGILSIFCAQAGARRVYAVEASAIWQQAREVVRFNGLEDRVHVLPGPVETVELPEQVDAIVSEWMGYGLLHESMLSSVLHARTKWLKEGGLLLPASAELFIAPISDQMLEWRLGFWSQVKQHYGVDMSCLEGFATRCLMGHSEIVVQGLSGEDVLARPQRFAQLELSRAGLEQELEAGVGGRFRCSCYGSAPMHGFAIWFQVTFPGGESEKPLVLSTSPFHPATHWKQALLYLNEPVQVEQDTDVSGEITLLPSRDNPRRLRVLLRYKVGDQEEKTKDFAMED

The target of assay [14] is T8, Histone-arginine methyltransferase CARM1. The assay can be described thus: Binding affinity to human PRMT4 assessed as inhibition constant using (3H) methylated biotin labelled peptide as substrate in presence of 3H-SAM by scintillation proximity assay.
The target of assay [15] is T6, Protein arginine N-methyltransferase 3. Description: Binding affinity to human PRMT3 assessed as inhibition constant using (3H) methylated biotin labelled peptide as substrate in presence of 3H-SAM by scintillation proximity assay.
Target sequence in this assay (O60678 whole entry): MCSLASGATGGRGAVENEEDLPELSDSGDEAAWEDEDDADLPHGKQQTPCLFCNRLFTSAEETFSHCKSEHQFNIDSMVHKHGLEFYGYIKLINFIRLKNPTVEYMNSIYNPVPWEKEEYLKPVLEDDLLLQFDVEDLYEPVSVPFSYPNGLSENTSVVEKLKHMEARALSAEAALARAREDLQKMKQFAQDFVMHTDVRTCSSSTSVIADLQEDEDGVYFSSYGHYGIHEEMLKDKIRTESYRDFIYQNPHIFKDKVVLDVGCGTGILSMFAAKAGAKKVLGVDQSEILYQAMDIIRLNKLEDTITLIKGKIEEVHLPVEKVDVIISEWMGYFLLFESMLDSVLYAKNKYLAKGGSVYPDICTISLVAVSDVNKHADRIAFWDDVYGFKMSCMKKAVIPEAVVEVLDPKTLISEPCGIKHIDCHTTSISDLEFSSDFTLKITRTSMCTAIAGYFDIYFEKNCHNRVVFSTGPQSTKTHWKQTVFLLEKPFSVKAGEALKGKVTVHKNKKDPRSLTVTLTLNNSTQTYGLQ

SMILES strings stand for the structures. Active and inactive are the calls of the source. The calls are words filed in the database; no cut-off is given here.

Protein arginine N-methyltransferase 5 (Homo sapiens), sequence (O14744 whole entry): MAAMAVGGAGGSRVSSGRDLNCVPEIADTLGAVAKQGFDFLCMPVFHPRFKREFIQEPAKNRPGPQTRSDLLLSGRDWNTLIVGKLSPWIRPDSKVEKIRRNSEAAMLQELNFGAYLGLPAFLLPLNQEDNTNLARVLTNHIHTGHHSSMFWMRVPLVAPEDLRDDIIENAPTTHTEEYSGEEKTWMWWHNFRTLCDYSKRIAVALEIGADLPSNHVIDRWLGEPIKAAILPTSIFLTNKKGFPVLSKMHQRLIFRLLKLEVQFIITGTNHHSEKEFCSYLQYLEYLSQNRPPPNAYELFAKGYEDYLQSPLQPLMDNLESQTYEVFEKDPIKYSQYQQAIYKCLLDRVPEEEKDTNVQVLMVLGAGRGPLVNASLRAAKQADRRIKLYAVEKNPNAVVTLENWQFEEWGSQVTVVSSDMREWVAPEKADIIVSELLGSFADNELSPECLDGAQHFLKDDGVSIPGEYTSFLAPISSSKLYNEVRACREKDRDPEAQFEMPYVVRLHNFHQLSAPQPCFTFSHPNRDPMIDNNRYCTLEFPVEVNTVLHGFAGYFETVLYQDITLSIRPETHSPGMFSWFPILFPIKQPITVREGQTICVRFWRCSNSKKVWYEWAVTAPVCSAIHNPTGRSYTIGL

For the molecule `CC(C)Oc1ccc(-c2c[nH]cc2C(=O)N(C)CCN)cc1`, the inhibition result in assay [1], in assay [2], in assay [3], in [4], in assay [5] and in assay [6] was “inactive” throughout. Besides, the inhibition entry in assay [7], in assay [8] and in assay [9] was “inactive” each time.
As for `CN(CCN)Cc1n[nH]nc1-c1cccc(C(F)(F)F)c1`, the Ki is 1.5 µM in assay [10]; > 10 µM in assay [12]; 0.11 µM in assay [13]; > 37.5 µM in assay [14]; > 50 µM in assay [15]. Besides, the IC50 was > 75 µM in assay [11]; 3 µM in assay [3]; 0.23 µM in [6]; > 100 µM in [7]; > 20 µM in [8]. Besides, the inhibition entry in assay [2], in [4] and in assay [5] was “inactive” in each case.
In the case of `CC(C)Oc1ccc(-c2c[nH]cc2CN(C)CC(N)=O)cc1`, the inhibition result in assay [1], in [2], in assay [3], in [4], in assay [5] and in assay [6] was “inactive” throughout. Moreover, the inhibition result in [7], in assay [8] and in assay [9] was “inactive” in each case.
As for `CC(C)Oc1ccc(-c2c[nH]cc2CN(C)CCO)cc1`, the inhibition result in assay [1], in assay [2], in assay [3], in assay [4], in [5] and in [6] was “inactive” throughout. For the same molecule, the inhibition entry in [7], in assay [8] and in [9] was “inactive” throughout.
With `CN(CCN)Cc1c[nH]cc1-c1cccc(C(F)(F)F)c1`, the results for the Ki in assay [10] and in [13] were 0.017 µM and 0.003 µM, respectively. Further, the inhibition entry in assay [2], in assay [4] and in assay [5] was “inactive” in each case. The IC50 came out at 0.042 µM in assay [3] and 0.009 µM in [6].
